Source: ChEMBL document CHEMBL4354873, “Rationally Designed Small-Molecule Inhibitors Targeting an Unconventional Pocket on the TLR8 Protein-Protein Interface” (J Med Chem, 2020)
Calls of active or inactive are those of the source. The calls are words filed in the database; no cut-off is given here.

How the values were obtained:
[1] = Cytotoxicity against HEK-Blue cells expressing human TLR8 assessed as reduction in cell viability up to 100 uM measured after 24 hrs by CCK8 assay; assay type: cell-based
Summary of the method: (§1)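 CCK-8 viability: compounds incubated 24 h at 37 °C with HEK-Blue TLR8 cells (4 × 10⁴ cells/well) or PBMCs (3 × 10⁶ cells/mL). CCK-8 was added at 1:10 for up to 2 h, then absorbance read at 450 nm. Values normalized to untreated cells as 100% survival.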

[2] = molecular target: T1, Toll-like receptor 8 (Homo sapiens, UniProt Q9NR97); assay: Binding affinity to human TLR8 ectodomain by isothermal titration calorimetry
T1 sequence (Q9NR97 whole entry): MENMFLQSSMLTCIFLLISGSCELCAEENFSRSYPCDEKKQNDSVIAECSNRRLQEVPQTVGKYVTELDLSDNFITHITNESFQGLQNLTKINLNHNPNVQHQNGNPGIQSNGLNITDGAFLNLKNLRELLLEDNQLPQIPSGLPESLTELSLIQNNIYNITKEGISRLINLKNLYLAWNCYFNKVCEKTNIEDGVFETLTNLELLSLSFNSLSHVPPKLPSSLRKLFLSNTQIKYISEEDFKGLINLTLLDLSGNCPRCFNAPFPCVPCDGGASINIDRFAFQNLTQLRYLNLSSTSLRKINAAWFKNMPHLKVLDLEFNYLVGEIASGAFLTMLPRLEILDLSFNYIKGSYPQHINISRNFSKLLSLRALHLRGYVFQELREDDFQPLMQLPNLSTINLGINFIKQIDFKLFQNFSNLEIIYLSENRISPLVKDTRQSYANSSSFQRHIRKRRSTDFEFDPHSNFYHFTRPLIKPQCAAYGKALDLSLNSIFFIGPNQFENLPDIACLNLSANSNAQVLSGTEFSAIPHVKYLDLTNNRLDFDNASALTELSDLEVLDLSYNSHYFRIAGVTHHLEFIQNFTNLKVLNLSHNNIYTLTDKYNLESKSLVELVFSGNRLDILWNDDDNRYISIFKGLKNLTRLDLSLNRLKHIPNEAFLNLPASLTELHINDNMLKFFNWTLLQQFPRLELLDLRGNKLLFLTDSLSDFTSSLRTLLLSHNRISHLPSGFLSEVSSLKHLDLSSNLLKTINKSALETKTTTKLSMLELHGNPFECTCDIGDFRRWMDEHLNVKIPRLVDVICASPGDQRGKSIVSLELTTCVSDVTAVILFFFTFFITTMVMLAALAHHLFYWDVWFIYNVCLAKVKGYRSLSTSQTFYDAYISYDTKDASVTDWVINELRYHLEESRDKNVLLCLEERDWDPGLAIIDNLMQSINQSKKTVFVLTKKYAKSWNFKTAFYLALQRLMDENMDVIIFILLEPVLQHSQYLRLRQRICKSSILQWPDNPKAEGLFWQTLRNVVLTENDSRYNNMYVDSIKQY
Summary of the method: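 ITC at 298 K in 25 mM MES pH 5.5, 0.20 M NaCl, 5% DMSO. The protein was the human TLR8 ectodomain (residues 27–827). 100 µM compound was titrated into 10 µM hTLR8 as one 0.4 µL injection followed by 18 × 2 µL injections, 120 s apart. Integrated peaks were fitted for Kd.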

[3] = molecular target: Toll-like receptor 1/2 (Homo sapiens) (UniProt O60603+Q15399); assay: Inhibition of human TLR1/2 expressed in HEK-Blue cells assessed as inhibition of Pam3CSK4-induced NF-kappaB activation at 20 uM measured after 24 hrs by quanti-blue based SEAP reporter gene assay; assay type: cell-based
Summary of the method: (§2)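 HEK-Blue SEAP format: 4 × 10⁴ cells/well in DMEM with ligand plus compound, 24 h at 37 °C. Supernatant mixed with QUANTI-Blue up to 1 h, then A620 read. Ligands: Pam3CSK4 100 ng/mL (TLR1/2), Pam2CSK4 100 ng/mL (TLR2/6), poly(I:C) 5 µg/mL (TLR3), LPS 20 ng/mL (TLR4), flagellin 50 ng/mL (TLR5), R848 1 µg/mL (TLR7), R848 2 µg/mL (TLR8), ODN2006 0.5 µM (TLR9). Mean ± s.d.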

[4] = molecular target: TLR2/TLR6 (Homo sapiens) (UniProt O60603+Q9Y2C9); assay: Inhibition of human TLR2/6 expressed in HEK-Blue cells assessed as inhibition of Pam2CSK4-induced NF-kappaB activation at 20 uM measured after 24 hrs by quanti-blue based SEAP reporter gene assay; assay type: cell-based; summary of the method: as §2
[5] = molecular target: T2, Toll-like receptor 8 (Homo sapiens) (UniProt Q9NR97); assay: Inhibition of human TLR8 expressed in HEK-Blue cells assessed as inhibition of R848-induced TNFalpha mRNA level at 1 uM measured after 8 hrs by Trizol reagent based qRT-PCR analysis; assay type: cell-based
T2 sequence (whole entry): T1 sequence (Q9NR97 whole entry)
Summary of the method: (§3)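 RT-qPCR: HEK-Blue TLR8 cells seeded at 1 × 10⁶/well and grown 24 h, then switched to serum-free medium. Treated with R848 4 µg/mL ± compound 1 µM for 8 h. Total RNA extracted with TRIzol, reverse transcribed, TNF-α and IL-8 mRNA quantified. Three independent biological replicates, mean ± s.d.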

[6] = molecular target: T2, Toll-like receptor 8 (Homo sapiens); assay: Inhibition of human TLR8 expressed in HEK-Blue cells assessed as inhibition of R848-induced IL-8 mRNA level at 1 uM measured after 8 hrs by Trizol reagent based qRT-PCR analysis; assay type: cell-based; summary of the method: as §3
[7] = system: PBMC; assay: Cytotoxicity against rheumatoid arthritis patient-derived PBMC assessed as reduction in cell viability up to 80 uM measured after 24 hrs by CCK8 assay; assay type: cell-based; details: human; summary of the method: as §1
[8] = molecular target: T2, Toll-like receptor 8 (Homo sapiens); assay: Inhibition of TLR8 in rheumatoid arthritis patient-derived PBMC assessed as reduction in spontaneous TNFalpha production measured after 24 hrs by ELISA

CSc1nnc(CCCO)n1-c1cc(C)c(C)c(C)c1
Activity [1]: Non-Toxic
Kd [2]: 225 nM
inhibition [3]: inactive
inhibition [4]: inactive
inhibition [5]: Active
inhibition [6]: Active
Activity [7]: Non-Toxic
inhibition [8]: Dose-dependent effect
